Laboratory results published in ChEMBL document CHEMBL1139138, “Pyrrolidine-constrained phenethylamines: The design of potent, selective, and pharmacologically efficacious dipeptidyl peptidase IV (DPP4) inhibitors from a lead-like screening hit” (Bioorg Med Chem Lett, 2007).

Assays:
Format in all cases: ADME
[1] = Half life in human liver microsome; details: liver microsomes
Method in brief: (§1)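 Stability on incubation with rat or human liver microsomes, expressed as half-life.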

[2] = Half life in rat liver microsome; details: liver microsomes; method in brief: as §1
Cytochrome P450 2D6 = Cytochrome P450 2D6 (Homo sapiens, UniProt P10635); test: Inhibition of CYP2D6
Cytochrome P450 3A4 = Cytochrome P450 3A4 (Homo sapiens, UniProt P08684); test: Inhibition of CYP3A4
Cytochrome P450 2C9 = Cytochrome P450 2C9 (Homo sapiens, UniProt P11712); test: Inhibition of CYP2C9
Sequence of Cytochrome P450 2C9 (P11712 whole entry): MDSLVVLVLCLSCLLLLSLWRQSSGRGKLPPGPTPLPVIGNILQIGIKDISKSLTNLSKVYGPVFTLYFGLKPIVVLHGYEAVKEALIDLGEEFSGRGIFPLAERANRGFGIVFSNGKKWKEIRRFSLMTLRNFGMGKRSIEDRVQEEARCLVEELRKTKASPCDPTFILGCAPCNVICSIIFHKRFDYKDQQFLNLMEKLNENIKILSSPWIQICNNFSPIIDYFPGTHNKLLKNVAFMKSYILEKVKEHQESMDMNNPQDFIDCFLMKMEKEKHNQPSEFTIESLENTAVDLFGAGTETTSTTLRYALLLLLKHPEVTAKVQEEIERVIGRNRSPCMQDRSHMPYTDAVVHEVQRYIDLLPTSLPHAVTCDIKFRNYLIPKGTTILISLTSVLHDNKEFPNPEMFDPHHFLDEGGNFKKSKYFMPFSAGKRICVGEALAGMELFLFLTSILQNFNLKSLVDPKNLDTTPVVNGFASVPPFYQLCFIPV

Sequence of Cytochrome P450 2D6 (P10635 whole entry): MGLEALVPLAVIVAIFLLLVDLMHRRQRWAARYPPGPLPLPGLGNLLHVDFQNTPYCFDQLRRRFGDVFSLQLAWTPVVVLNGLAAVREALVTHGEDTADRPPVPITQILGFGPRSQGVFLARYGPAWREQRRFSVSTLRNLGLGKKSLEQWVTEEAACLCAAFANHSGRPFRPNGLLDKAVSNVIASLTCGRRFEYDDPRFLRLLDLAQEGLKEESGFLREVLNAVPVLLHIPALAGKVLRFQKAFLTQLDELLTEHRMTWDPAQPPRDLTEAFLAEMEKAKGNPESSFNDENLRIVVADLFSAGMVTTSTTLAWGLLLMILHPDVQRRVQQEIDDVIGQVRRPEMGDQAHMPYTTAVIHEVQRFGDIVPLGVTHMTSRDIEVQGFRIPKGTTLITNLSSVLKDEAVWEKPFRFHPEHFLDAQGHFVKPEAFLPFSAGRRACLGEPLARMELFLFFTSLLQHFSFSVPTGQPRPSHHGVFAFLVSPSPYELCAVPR
Sequence of Cytochrome P450 3A4 (P08684 whole entry): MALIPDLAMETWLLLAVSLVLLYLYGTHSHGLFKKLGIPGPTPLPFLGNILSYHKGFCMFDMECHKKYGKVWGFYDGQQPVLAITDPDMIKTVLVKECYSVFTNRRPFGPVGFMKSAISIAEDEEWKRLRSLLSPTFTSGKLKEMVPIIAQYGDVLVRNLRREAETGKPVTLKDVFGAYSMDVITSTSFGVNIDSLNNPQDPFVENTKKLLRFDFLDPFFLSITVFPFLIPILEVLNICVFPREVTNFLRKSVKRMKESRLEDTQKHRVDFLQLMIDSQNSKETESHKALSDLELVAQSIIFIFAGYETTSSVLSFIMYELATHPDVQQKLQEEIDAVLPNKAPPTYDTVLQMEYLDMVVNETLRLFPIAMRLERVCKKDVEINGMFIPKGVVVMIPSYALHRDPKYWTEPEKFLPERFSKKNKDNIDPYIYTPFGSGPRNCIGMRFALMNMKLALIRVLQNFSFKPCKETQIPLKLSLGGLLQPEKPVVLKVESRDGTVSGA

half-life [1] [h] | half-life [2] [h] | IC50 (Cytochrome P450 2D6) [µM] | IC50 (Cytochrome P450 3A4) [µM] | IC50 (Cytochrome P450 2C9) [µM] | SMILES
> 3 | > 3 |  |  |  | NC1CN(C(=O)NCc2cccc(F)c2)CC1c1ccc(Cl)cc1Cl (racemic)
> 3 | > 3 |  |  |  | COc1cccc(CN(C)C(=O)N2CC(N)C(c3ccc(Cl)cc3Cl)C2)c1 (racemic)
> 3 | > 3 |  |  |  | NC1CN(c2cc(-c3ccsc3)ncn2)CC1c1cc(F)c(F)cc1Cl (racemic)
> 3 | > 3 |  |  |  | NC1CN(c2nccc(-c3ccsc3)n2)CC1c1ccc(Cl)cc1Cl (racemic)
> 3 | > 3 |  |  |  | NC1CN(c2ccnc(-c3ccsc3)n2)CC1c1ccc(Cl)cc1Cl (racemic)
> 3 | > 3 |  |  |  | NC1CN(c2cc(-c3ccsc3)ncn2)CC1c1ccc(F)cc1Cl (racemic)
> 3 | > 3 |  |  |  | CCOC(=O)N1CC(N)C(c2ccc(Cl)cc2Cl)C1 (racemic)
> 3 | > 3 |  |  |  | Cc1cccc(COC(=O)N2CC(N)C(c3ccc(Cl)cc3Cl)C2)n1 (racemic)
> 3 | > 3 |  |  |  | NC1CN(c2nccc(-c3ccccc3)n2)CC1c1ccc(Cl)cc1Cl (racemic)
> 3 | > 3 |  |  |  | NC1CN(c2cc(-c3ccsc3)ncn2)CC1c1ccc(Cl)cc1Cl (racemic)
> 3 | > 3 | 0.098 | > 10 | > 10 | NC1CN(c2cc(-c3ccsc3)ncn2)CC1c1cc(F)c(F)cc1F (racemic)
> 3 | > 3 |  |  |  | CC(=O)N1CC(N)C(c2ccc(Cl)cc2Cl)C1 (racemic)
> 3 | > 3 |  |  |  | CCNC(=O)N1CC(N)C(c2ccc(Cl)cc2Cl)C1 (racemic)
> 3 | > 3 |  |  |  | CCN(C)C(=O)N1CC(N)C(c2ccc(Cl)cc2Cl)C1 (racemic)
> 3 | > 3 |  |  |  | NC1CN(c2ccccc2)CC1c1ccc(Cl)cc1Cl (racemic)
